Sampled rows, rich in hits. Any-hit rate of the full collection: about 3.5%.
RGS4 pot: RGS4 potentiation or activation | HEK293 M3R/inducible RGS4, carbachol calcium flux Fluo4; active compounds read low | B-score at 10 µM | hit rate 0.92% among 310,000 | AID 463111;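 active = B-score of the integrated calcium signal more than 4 SD below the library mean, with starting fluorescence not abnormally high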;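 also: negative B-score means reduced calcium response which marks RGS4 activation or potentiation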
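Also added: carbachol at ECmax as muscarinic agonist stimulus; Assay system: HEK293 cells with stable M3R and inducible RGS4; Timing: overnight RGS4 induction, 30 min dye load 37 °C, 20 min compound RT; Measured by: Fluo4-AM (2 µM) calcium-flux fluorescence, kinetic read.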
MrgX1 ag: activates human MrgX1 receptor signaling; hit rate 0.44% among 310,000; B-score at 10 µM; MrgX1-HEK293 cells, Fluo-4 calcium fluorescence, agonist mode; active compounds read high; AID 588627;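 active = calcium response B-score plate-corrected fluorescence ratio at least 3 library SD, with starting fluorescence B-score inside 5 SD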
Target sequence (Q96LB2 whole entry, looked up): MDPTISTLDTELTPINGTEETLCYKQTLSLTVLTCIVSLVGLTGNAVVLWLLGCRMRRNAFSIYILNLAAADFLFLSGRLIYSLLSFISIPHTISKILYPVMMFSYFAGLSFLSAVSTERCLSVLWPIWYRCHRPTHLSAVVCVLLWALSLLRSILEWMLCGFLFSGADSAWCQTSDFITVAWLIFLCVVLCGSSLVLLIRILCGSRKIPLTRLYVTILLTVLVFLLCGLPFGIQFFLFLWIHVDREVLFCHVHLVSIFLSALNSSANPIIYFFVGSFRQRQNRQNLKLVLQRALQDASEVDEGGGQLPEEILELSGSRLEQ
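Assay system: stable human MrgX1 HEK293 cell line. Quantity: 15,000 cells per well. Schedule: cells plated overnight, dye loaded 0.5 h 37 °C, 0.5 h room temperature. Detection: Fluo-4 NW calcium-flux fluorescence, kinetic read. Read-out basis: peak-minus-minimum fluorescence over baseline, converted to B scores. Control set: positive and negative control wells on each plate.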
RGS4 inh: inhibitors of human RGS4; hit rate 0.45% among 310,000; HEK293 M3R/RGS4 inducible, Fluo-4 calcium flux; active compounds read high; triggered by carbachol at its EC20; AID 463165; P49798; B-score at 10 µM;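 active = B-score, a plate-corrected calcium signal, over three deviations above library mean, with baseline fluorescence within five deviations of library mean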;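 also: RGS4 expression induced by doxycycline in cells with stable M3 receptor; B-score is computed from the integrated fluorescence ratio over baseline after carbachol; higher B-score means a larger calcium signal and so more RGS4 inhibition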
Target sequence (P49798 whole entry, looked up): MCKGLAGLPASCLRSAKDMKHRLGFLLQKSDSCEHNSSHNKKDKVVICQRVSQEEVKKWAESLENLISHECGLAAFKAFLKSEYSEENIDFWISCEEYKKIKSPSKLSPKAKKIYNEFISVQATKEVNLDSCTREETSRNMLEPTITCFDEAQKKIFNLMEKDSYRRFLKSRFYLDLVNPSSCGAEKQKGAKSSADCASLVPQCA
MrgX1 antagonist: antagonists of human MrgX1 receptor; MRGX1-HEK293 calcium flux, Fluo-4, BAM8-22 antagonism; active compounds read low; B-score at 10 µM; hit rate 1.3% among 310,000; AID 588676;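 active = calcium-response B-score plate-corrected more than 3 library SD below zero, starting fluorescence within 5 deviations, no agonist response on first addition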;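 also: peak minus trough fluorescence over baseline after final BAM8-22 challenge near maximal dose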
MrgX1 allo act: human MrgX1 positive allosteric modulation, primary screen; Q96LB2; MrgX1-HEK293, Fluo-4 calcium flux, FDSS; active compounds read high; B-score at 10 µM; hit rate 0.63% among 310,000; AID 588675;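 active = plate-corrected calcium response at least 3 library SD above typical, normal starting fluorescence, not activating the receptor alone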;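 also: compound read alongside a low EC10 to EC30 dose of BAM8-22 agonist; peak minus trough fluorescence over baseline measured at the second addition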
The depositor's hits bear a star; i = inactive; . = not tested or not shown.

SMILES	RGS4 pot	MrgX1 ag	RGS4 inh	MrgX1 antagonist	MrgX1 allo act
[O-]c1ccccc1-[n+]1c(-c2ccccc2)cc(-c2ccccc2)cc1-c1ccccc1	i	i	i	i	8.3*
CCOc1cc2c(cc1OCC)-n1cccc1C(c1ccc(OC)cc1)NC2 (stereo not given)	i	i	i	-8.4*	i
CC(=O)c1ccc2c(c1)C1C(Cl)C(Sc3ccccc3[N+](=O)[O-])CC1C(c1ccccc1[N+](=O)[O-])N2 (stereo not given)	-7.9*	i	i	i	i
Cc1c(C(c2ccc(Br)cc2)c2c(O)c3ccccc3oc2=O)c(=O)n(-c2ccccc2)n1C (stereo not given)	i	i	i	i	i
C#C[C@@]1(O)CCC2C3CCC4=C/C(=N/OCC(=O)NC(CCC(N)=O)C(=O)O)CC[C@]4(C)C3CC[C@@]21C (stereo not given in full)	i	i	i	i	i
Cc1cccc(C)c1NC(=O)CN(C)CC(=O)Nc1ccc(C#N)c(Cl)c1	i	i	i	i	i
Cc1nc2cc([N+](=O)[O-])ccc2c(=O)n1-c1cccc(Br)c1	i	i	i	i	i
CN=C1CN(O)C(c2ccccc2)=c2cc(Cl)ccc2=N1	i	i	i	i	9.6*
Cc1cc(OCC(=O)NC(Cc2ccc(Cl)cc2)C(=O)O)c2c3c(c(=O)oc2c1)CCCC3 (stereo not given)	i	i	i	i	i
O=C(c1ccc(Cl)cc1)C1CCCN(Cc2cccc3cccnc23)C1 (stereo not given)	-7.1*	i	i	i	i
CC1=Nc2ccccc2/C1=C/c1c(O)n(C)c(=O)[nH]c1=O	i	i	i	i	8.1*
CCOC(=O)C(C)(CC)NC(=O)CSP(=S)(OCC)OCC (stereo not given)	i	i	i	i	i
COc1ccc(-n2c(-c3ccc(C)cc3)nc3ccccc3c2=O)cc1	i	i	i	i	i
CCOc1cc2c(cc1OCC)-n1cccc1C(c1cc(C)c(OC)cc1C)NC2 (stereo not given)	i	i	i	-4.9*	i
CC(C)c1ccccc1OCC(=O)N1CCCN(C)CC1	i	i	i	i	i
Cc1[nH]c2ccc(OC(F)(F)F)cc2c1CCNCc1cccc([N+](=O)[O-])c1	i	i	i	i	i
CN(C)C1(CNC(=O)c2cc(S(=O)(=O)N3CCOCC3)c(Cl)cc2Cl)CCCCC1	i	i	i	i	i
O=C(c1ccc2c(c1)OCO2)C1CCCN(CC2CCCCC2)C1 (stereo not given)	i	i	i	i	i
COC(=O)C1=C(c2ccc(S(C)(=O)=O)cc2)C[C@@H]2CC[C@H]1N2C(=O)NCCNC(C)=O	i	i	i	i	i
Cc1cc(Oc2ccc(C(F)(F)F)cc2[N+](=O)[O-])c2c3c(c(=O)oc2c1)CCCC3	-7.4*	i	i	i	i
COC(=O)N(c1ccccc1)P(=O)(Oc1ccccc1)Oc1ccccc1	i	i	i	i	i
CCOc1cc2c(cc1OCC)-n1cccc1C(c1ccc(C(C)C)cc1)NC2 (stereo not given)	i	i	i	-5.2*	i
CC(C)c1ccc(NC(=O)CCNC(=O)N2C[C@H]3C[C@@H](C2)c2cccc(=O)n2C3)cc1	i	i	i	i	i
O=C1NC(=O)C(=Cc2ccc(N3CCOCC3)o2)C(=O)N1	-7.6*	i	i	i	i
COc1cc(/C=C/c2nc3ccccc3c(=O)n2-c2cccc(O)c2)ccc1O	i	i	i	i	i
SMILES	RGS4 pot	MrgX1 ag	RGS4 inh	MrgX1 antagonist	MrgX1 allo act
CN(C)c1ccc(-[n+]2c(-c3ccccc3)cc(-c3ccccc3)cc2-c2ccccc2)cc1	-9*	.	i	.	.
Clc1ccc(OCC#CCN2CCCCCC2)cc1	-7*	i	i	i	i
Cc1ccc(C)c(OCc2cc(C(=O)N3C[C@H]4C[C@@H](C3)c3cccc(=O)n3C4)no2)c1	i	i	i	i	i
COc1ccc(Cn2c(O)c(/C=N/NC(=O)c3ccncc3)c(=O)[nH]c2=O)cc1	i	i	i	i	i
Nc1ccccc1-[n+]1c(-c2ccccc2)cc(-c2ccccc2)cc1-c1ccccc1	i	i	i	-7.3*	i
O=C(COC(=O)Cc1ccccc1)Nc1cc(S(=O)(=O)N2CCCCC2)ccc1Cl	i	i	i	i	i
CCCc1nc2ccccc2c(=O)n1-c1ccc(OC)cc1	i	i	i	i	i
C=C1C2[C@H](OC(C)=O)[C@@H]3CC(=O)[C@]4(C)OC[C@@]3(C)[C@@]4(O)[C@@H](OC(C)=O)[C@H](OC(C)=O)[C@@]2(COC(=O)c2ccccc2)[C@@H](OC(C)=O)C[C@@H]1O (stereo not given in full)	i	i	i	-5.4*	i
COc1ccc(-n2c(O)c(C(C)=NCCc3c[nH]c4ccccc34)c(=O)[nH]c2=O)cc1	i	i	i	i	i
CCc1ccccc1NC(=O)CNC1CCCCC1	i	i	i	i	i
C[n+]1c(-c2ccccc2)cc(-c2ccc(Cl)cc2)cc1-c1ccccc1	i	i	i	i	i
O=C(O)c1cc[c]([Hg][Cl])cc1	.	i	.	i	13*
CC1=Nc2ccccc2/C1=C/c1c(O)[nH]c(=O)[nH]c1=O	i	i	i	i	i
C[N+]1=C(/C=C/Nc2ccccc2)C(C)(C)c2ccccc21	i	i	i	-4.9*	i
Cc1c(C(c2ccc(Cl)cc2Cl)c2c(O)c3ccccc3oc2=O)c(=O)n(-c2ccccc2)n1C (stereo not given)	i	i	i	i	14*
O=C(c1cccn2c(=O)c3cc(Br)ccc3nc12)N1CCC2(CC1)OCCO2	i	i	i	i	i
O=c1[nH]c(O)c(/C=C2/C=CC(c3cc(Cl)ccc3Cl)=N2)c(=O)[nH]1	i	i	i	-7*	i
Oc1ccccc1-[n+]1c(-c2ccccc2)cc(-c2ccccc2)cc1-c1ccccc1	-7.4*	i	i	i	13*
CCOC(=O)c1c(-n2c(C)cc(C=C3C(=O)NC(=S)NC3=O)c2C)sc2c1CCCC2	i	28*	i	i	i
C=C1C(=O)O[C@H]2C[C@@H](C)[C@@H]3C=CC(=O)[C@@]3(C)C[C@H]12	i	i	6.3*	i	i
C=CCN1C[C@@H](C)N(C(c2ccc(C(=O)N(CC)CC)cc2)c2cccc(OC)c2)C[C@@H]1C (stereo not given in full)	.	i	.	i	i
Cc1cc(O)c2c(c1)C(=O)C13C(=C2O)C(=O)[C@H]2[C@@H](O)[C@@H]1[C@H]1[C@H](O)[C@@H]3C(=O)C3=C(O)c4c(O)cc(C)cc4C(=O)C312 (stereo not given in full)	.	i	.	i	i

Screens: PubChem BioAssay, Johns Hopkins Ion Channel Center
